The source made the active and inactive calls. The rule behind the calls is not given here.
Assays:
[1] = Antiproliferative activity against human PB1 cells assessed as inhibition of cell growth measured after 72 hrs by CCK-8 assay; type: functional, cell-based; conditions: PB1, 72 h
Outline: (§1)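 Cells seeded at 3000 cells/well in 96-well plates and treated with graded compound concentrations one day later for 72 h. CCK-8 was added for 1–4 h and absorbance read at 450 nm. Lung cancer lines were kept in RPMI 1640 with 10% fetal calf serum at 37 °C and 5% CO₂.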

[2] = tested on: NCI-H1975; experiment: Antiproliferative activity against human NCI-H1975 cells assessed as inhibition of cell growth measured after 72 hrs by CCK-8 assay; type: functional, cell-based; conditions: NCI-H1975, 72 h; outline: as §1
[3] = tested on: HCC827; experiment: Antiproliferative activity against human HCC827 cells assessed as inhibition of cell growth measured after 72 hrs by CCK-8 assay; type: functional, cell-based; conditions: HCC827, 72 h; outline: as §1
[4] = tested on: A549; experiment: Antiproliferative activity against human A549 cells assessed as inhibition of cell growth measured after 72 hrs by CCK-8 assay; type: functional, cell-based; conditions: A549, 72 h; outline: as §1
[5] = tested on: BaF3; experiment: Antiproliferative activity against mouse BaF3 cells assessed as inhibition of cell growth measured after 72 hrs by CCK-8 assay; type: functional, cell-based; conditions: BaF3, 72 h; outline: as §1
[6] = tested on: Protein cereblon/Epidermal growth factor receptor (Homo sapiens), P00533+Q96SW2 [L858R,T790M]; experiment: Protac activity at CRBN/EGFR L858R/T790M mutant in human NCI-H1975 cells assessed as induction of EGFR degradation measured after 16 hrs by Western blot assay; type: cell-based
Outline: (§2)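 Cells seeded at 1-3X10^5/well and treated one day later with compounds at the concentrations and times given. Lysed in RIPA buffer with protease inhibitors. 15 µg protein run on 8% SDS-PAGE, transferred to nitrocellulose, probed for EGFR or phospho-EGFR, ECL detection. Lung lines kept in RPMI 1640 with 10% fetal calf serum, 37 °C, 5% CO2. DC50 is an estimated value. Repeated more than 3 times.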

[7] = biological target: T1, Protein cereblon/Epidermal growth factor receptor (Homo sapiens, UniProt P00533+Q96SW2); experiment: Protac activity at CRBN/EGFR in human PC-9 cells assessed as induction of EGFR degradation by Western blot assay; type: cell-based
[8] = biological target: T1, Protein cereblon/Epidermal growth factor receptor; experiment: Protac activity at CRBN/EGFR in human NCI-H1975 cells assessed as induction of EGFR degradation by Western blot assay; type: cell-based
[9] = biological target: T1, Protein cereblon/Epidermal growth factor receptor; experiment: Protac activity at CRBN/EGFR in human A549 cells assessed as induction of EGFR degradation by Western blot assay; type: cell-based
[10] = tested on: Protein cereblon/Epidermal growth factor receptor (Homo sapiens), P00533+Q96SW2 [UNDEFINED MUTATION]; experiment: Protac activity at CRBN/EGFR exon 19 deletion mutant in human PC-9 cells assessed as induction of EGFR degradation at >10 nM measured after 48 hrs by Western blot assay; type: cell-based; conditions: dose nM >10, time 48.0 hrs; outline: as §2
[11] = tested on: Protein cereblon/Epidermal growth factor receptor (Homo sapiens), P00533+Q96SW2 [L858R,T790M]; experiment: Protac activity at CRBN/EGFR L858R/T790M mutant in human NCI-H1975 cells assessed as induction of EGFR degradation measured after 48 hrs by Western blot assay; type: cell-based; conditions: dose 30-500 nM; outline: as §2
[12] = tested on: Protein cereblon/Epidermal growth factor receptor (Homo sapiens), P00533+Q96SW2 [L858R,T790M]; experiment: Protac activity at CRBN/EGFR L858R/T790M mutant in human NCI-H1975 cells assessed as induction of EGFR degradation at 300 nM pretreated for 24 hrs followed by compound washout and subsequent addition of fresh medium by Western blot assay relative to control; type: cell-based
Outline: (§3)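 H1975 cells were treated with 300 nM PROTAC for 24 h. Medium was removed, cells were washed 3 times with PBS, and fresh RPMI 1640 with 10% fetal calf serum was added. Cells were harvested at time points up to 72 h after drug removal, and total EGFR was measured by Western blot.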

[13] = tested on: Protein cereblon/Epidermal growth factor receptor (Homo sapiens), P00533+Q96SW2 [L858R,T790M]; experiment: Protac activity at CRBN/EGFR L858R/T790M mutant in human NCI-H1975 cells assessed as induction of EGFR degradation at 300 nM incubated for 24 hrs followed by compound washout and measured 72 hrs after drug removal by Western blot assay; type: cell-based; outline: as §3
[14] = tested on: NCI-H1975; experiment: Cell cycle arrest in human NCI-H1975 cells expressing EGFR L858R/T790M mutant assessed as increase of cell population in G0/G1 phase at […] measured after 48 hrs by RNaseA/propidium iodide staining based flow cytometry; type: functional; conditions: dose lower 0.03 nM
Outline: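 H1975 cells (1 × 10⁵/well, 6-well plates) treated one day after seeding at the indicated concentrations for 48 h. Washed in cold PBS, fixed in cold ethanol at −20 °C for over 24 h, then stained with PI/RNase for 30 min at 37 °C in the dark. Phase distribution measured by flow cytometry.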

[15] = tested on: NCI-H1975; experiment: Induction of apoptosis in human NCI-H1975 cells expressing EGFR L858R/T790M mutant assessed as decrease in number of viable cells measured after 72 hrs by Annexin-V/FITC staining based flow cytometry method; type: functional, cell-based
Outline: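 H1975 cells (8 × 10⁴/well, 12-well plates) treated one day after seeding at graded concentrations for 72 h. Collected, stained with Annexin V-FITC, and apoptosis measured by flow cytometry.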

[16] = tested on: NCI-H1975; experiment: Antimigratory activity in human NCI-H1975 cells expressing EGFR L858R/T790M mutant at 500 nM measured after 24 hrs by wound healing assay; type: functional, cell-based
Outline: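 H1975 cells seeded in 24-well plates, scratched at confluence with a pipette tip 24 h later and washed three times with PBS. Then incubated with degrader at 300 or 500 nM. Six photos per well taken at set time points, and the uncovered wound area quantified.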

[17] = tested on: Protein cereblon/Epidermal growth factor receptor (Homo sapiens), P00533+Q96SW2 [L858R,T790M]; experiment: Protac activity at CRBN/EGFR L858R/T790M mutant in human NCI-H1975 cells assessed as induction of EGFR degradation at 0.3 uM pre-incubated for 2 hrs in the presence of MLN4924 and measured after 16 hrs by Western blot assay; type: cell-based; conditions: time 18.0 hrs
[18] = tested on: Protein cereblon/Epidermal growth factor receptor (Homo sapiens), P00533+Q96SW2 [L858R,T790M]; experiment: Protac activity at CRBN/EGFR L858R/T790M mutant in human NCI-H1975 cells assessed as induction of EGFR degradation at 0.3 uM pre-incubated for 2 hrs in the presence of Bafilomycin A1 and measured after 16 hrs by Western blot assay; type: cell-based; conditions: time 18.0 hrs
[19] = tested on: Protein cereblon/Epidermal growth factor receptor (Homo sapiens), P00533+Q96SW2 [L858R,T790M]; experiment: Protac activity at CRBN/EGFR L858R/T790M mutant in human NCI-H1975 cells assessed as increase in ratio of LC3B2 to LC3B1 at 30 to 300 nM measured after 16 hrs by Western blot assay; type: cell-based; conditions: dose 30-300 nM
Outline: (§4)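 H1975 cells in RPMI 1640 with 10% serum. Autophagy was read by Western blot as the LC3B II/LC3B I ratio. Serum-free medium and rapamycin served as autophagy-inducing positive controls, and rapamycin was also combined with degrader. Where pretreatment applied, compounds were added for 2 h before a 16 h PROTAC treatment.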

[20] = tested on: Protein cereblon/Epidermal growth factor receptor (Homo sapiens), P00533+Q96SW2 [L858R,T790M]; experiment: Protac activity at CRBN/EGFR L858R/T790M mutant in human NCI-H1975 cells assessed as increase in ratio of LC3B2 to LC3B1 under serum starvation condition at 0.3 uM measured after 16 hrs by Western blot assay; type: cell-based; outline: as §4
[21] = tested on: Protein cereblon/Epidermal growth factor receptor (Homo sapiens), P00533+Q96SW2 [L858R,T790M]; experiment: Protac activity at CRBN/EGFR L858R/T790M mutant in human NCI-H1975 cells assessed as increase in cell doubling time at 100 to 300 nM measured after 4 days by […] staining based fluorescence assay; conditions: dose 100-300 nM, time 4.0 day

## C=CC(=O)Nc1cc2c(Nc3ccc(F)c(Cl)c3)ncnc2cc1OCCCN1CCN(C(=O)CCCCCCNc2cccc3c2C(=O)N(C2CCC(=O)NC2=O)C3=O)CC1 (configuration not stated)
[1]
  IC50: 0.0895 µM
[2]
  IC50: 0.0265 µM
[3]
  IC50: 0.00115 µM
[4]
  IC50: > 10 µM
[5]
  IC50: 0.0513 µM
[6]
  Activity: Active
[7]
  DC50: 0.03 µM
[8]
  DC50: < 0.03 µM
[9]
  DC50: Not Active
[10]
  Activity: Dose-Dependent Effect
[11]
  Activity: Dose-Dependent Effect
[12]
  Activity: Active
[13]
  Activity: Active
[14]
  Activity: Active
[15]
  Activity: Dose-Dependent Effect
[16]
  Activity: Active
[17]
  Activity: inactive
[18]
  Activity: inactive
[19]
  Activity: Active
[20]
  Activity: Active
[21]
  Activity: Active

## C=CC(=O)Nc1cc2c(Nc3ccc(F)c(Cl)c3)ncnc2cc1OCCCN1CCN(C(=O)CCCCCNc2cccc3c2C(=O)N(C2CCC(=O)NC2=O)C3=O)CC1 (configuration not stated)
[1]
  IC50: 0.045 µM
[2]
  IC50: 0.0221 µM
[3]
  IC50: 0.00212 µM
[4]
  IC50: > 10 µM
[5]
  IC50: 0.0713 µM
[6]
  Activity: Active
[7]
  DC50: 0.1 µM
[8]
  DC50: 0.03 µM
[9]
  DC50: Not Active
[10]
  Activity: Dose-Dependent Effect
[11]
  Activity: Dose-Dependent Effect
[12]
  Activity: Active
[13]
  Activity: Active
[14]
  Activity: Active
[15]
  Activity: Dose-Dependent Effect
[16]
  Activity: Active
[17]
  Activity: inactive
[18]
  Activity: inactive
[19]
  Activity: Active
[20]
  Activity: Active
[21]
  Activity: Active
